Assay [1] has as its target Protein polybromo-1 (Homo sapiens, UniProt Q86U86). Kind of assay: Binding affinity to human partial length PBRM1(2) expressed in bacterial expression system by BROMOscan assay.
Assay [2] addresses Bromodomain adjacent to zinc finger domain protein 2A (Homo sapiens, UniProt Q9UIF9). Kind of assay: Binding affinity to human partial length BAZ2A expressed in bacterial expression system by BROMOscan assay.
Assay [3] has as its target T1, Transcription intermediary factor 1-alpha (Homo sapiens, UniProt O15164).
T1 sequence (O15164 whole entry): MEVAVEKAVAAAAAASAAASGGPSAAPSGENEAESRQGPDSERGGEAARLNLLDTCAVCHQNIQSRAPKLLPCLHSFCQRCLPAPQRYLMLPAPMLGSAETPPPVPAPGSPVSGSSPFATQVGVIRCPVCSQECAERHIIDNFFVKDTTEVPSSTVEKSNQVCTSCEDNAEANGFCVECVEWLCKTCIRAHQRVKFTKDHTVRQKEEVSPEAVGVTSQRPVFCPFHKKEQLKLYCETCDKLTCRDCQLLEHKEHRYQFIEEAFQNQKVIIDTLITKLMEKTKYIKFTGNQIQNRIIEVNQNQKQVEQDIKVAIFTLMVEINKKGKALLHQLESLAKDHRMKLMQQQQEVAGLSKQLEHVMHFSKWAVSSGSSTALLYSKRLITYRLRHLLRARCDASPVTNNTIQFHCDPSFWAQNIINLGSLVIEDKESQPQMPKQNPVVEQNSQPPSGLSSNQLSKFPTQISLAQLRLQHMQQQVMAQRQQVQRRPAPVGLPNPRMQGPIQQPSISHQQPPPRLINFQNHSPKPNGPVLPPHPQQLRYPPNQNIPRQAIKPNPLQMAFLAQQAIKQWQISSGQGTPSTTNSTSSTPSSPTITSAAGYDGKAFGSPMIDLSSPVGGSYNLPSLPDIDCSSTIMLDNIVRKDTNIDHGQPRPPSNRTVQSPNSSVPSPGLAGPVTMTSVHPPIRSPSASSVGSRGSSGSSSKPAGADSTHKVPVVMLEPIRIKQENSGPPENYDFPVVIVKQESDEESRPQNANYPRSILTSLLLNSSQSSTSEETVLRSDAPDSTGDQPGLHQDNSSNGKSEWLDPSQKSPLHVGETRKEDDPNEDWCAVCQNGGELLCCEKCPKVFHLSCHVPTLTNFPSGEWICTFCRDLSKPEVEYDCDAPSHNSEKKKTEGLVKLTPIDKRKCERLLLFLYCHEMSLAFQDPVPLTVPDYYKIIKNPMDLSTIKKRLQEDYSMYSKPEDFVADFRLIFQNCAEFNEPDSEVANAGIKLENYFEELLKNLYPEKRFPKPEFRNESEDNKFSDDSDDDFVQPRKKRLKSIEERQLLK
Kind of assay: Binding affinity to human partial length TRIM24 expressed in bacterial expression system by BROMOscan assay.

Assay [4] has as its target SWI/SNF-related matrix-associated actin-dependent regulator of chromatin subfamily A member 2 (Homo sapiens, UniProt P51531). Put plainly: Binding affinity to human partial length SMARCA2 expressed in bacterial expression system by BROMOscan assay.
For assay [5], the species on record is Homo sapiens. Put plainly: Selectivity index, ratio of IC50 for recombinant His-tagged TAF1 isoform-1 (unknown origin) to IC50 for recombinant His-tagged CECR2 (unknown origin). In short, it runs like this: (§1)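 Protein and then probe were added, 10 min each. Anti-His-europium (0.2 nM) plus SA-APC was read after 40 min. 10-point titrations (N=2), ≥2 independent runs, 4-parameter Hill fit. Index is the ratio of the two IC50s.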

Assay [6] is filed under the species Homo sapiens. Put plainly: Selectivity index, ratio of IC50 for recombinant His-tagged BRPF1 (unknown origin) to IC50 for recombinant His-tagged CECR2 (unknown origin). In outline:
as §1

Assay [7] deals with Chromatin remodeling regulator CECR2 (Homo sapiens, UniProt Q9BXF3). Kind of assay: Inhibition of recombinant His-tagged CECR2 (unknown origin) using biotinylated ligand incubated for 10 mins by TR-FRET assay.
The species named for assay [8] is Homo sapiens. Kind of assay: Selectivity index, ratio of IC50 for recombinant His-tagged CBP (unknown origin) to IC50 for recombinant His-tagged CECR2 (unknown origin). In short, it runs like this:
as §1

Assay [9] has as its target Transcription initiation factor TFIID subunit 1 (Homo sapiens, UniProt P21675). Put plainly: Inhibition of recombinant His-tagged TAF1 isoform-2 (unknown origin) using biotinylated ligand incubated for 10 mins by TR-FRET assay.
Assay [10] deals with T2, Bromodomain-containing protein 9 (Homo sapiens, UniProt Q9H8M2).
T2 sequence (Q9H8M2 whole entry): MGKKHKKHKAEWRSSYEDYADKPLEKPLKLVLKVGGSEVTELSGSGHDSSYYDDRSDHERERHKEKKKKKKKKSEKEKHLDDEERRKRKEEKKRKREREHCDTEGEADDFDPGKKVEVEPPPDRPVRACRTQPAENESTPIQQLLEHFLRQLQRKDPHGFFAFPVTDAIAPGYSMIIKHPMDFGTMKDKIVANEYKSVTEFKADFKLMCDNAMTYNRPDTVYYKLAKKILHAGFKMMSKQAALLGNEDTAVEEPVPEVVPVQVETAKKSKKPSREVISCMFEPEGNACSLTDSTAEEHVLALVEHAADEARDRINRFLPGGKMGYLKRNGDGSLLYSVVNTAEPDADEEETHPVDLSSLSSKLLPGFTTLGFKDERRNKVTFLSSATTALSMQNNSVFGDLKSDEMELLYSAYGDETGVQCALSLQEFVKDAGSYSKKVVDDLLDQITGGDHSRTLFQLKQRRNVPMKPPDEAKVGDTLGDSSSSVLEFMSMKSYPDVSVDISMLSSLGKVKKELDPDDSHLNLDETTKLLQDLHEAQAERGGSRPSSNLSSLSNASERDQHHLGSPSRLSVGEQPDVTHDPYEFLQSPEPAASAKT
Kind of assay: Displacement of biotinylated JQ1 analog from recombinant His-tagged BRD9 (unknown origin) incubated for 10 mins by TR-FRET assay. A general note: In TR-FRET formats the signal depends on donor and acceptor labels being close together.

SMILES strings stand for the structures.

Sequence of Bromodomain adjacent to zinc finger domain protein 2A (Q9UIF9 whole entry, the tested form may be a part): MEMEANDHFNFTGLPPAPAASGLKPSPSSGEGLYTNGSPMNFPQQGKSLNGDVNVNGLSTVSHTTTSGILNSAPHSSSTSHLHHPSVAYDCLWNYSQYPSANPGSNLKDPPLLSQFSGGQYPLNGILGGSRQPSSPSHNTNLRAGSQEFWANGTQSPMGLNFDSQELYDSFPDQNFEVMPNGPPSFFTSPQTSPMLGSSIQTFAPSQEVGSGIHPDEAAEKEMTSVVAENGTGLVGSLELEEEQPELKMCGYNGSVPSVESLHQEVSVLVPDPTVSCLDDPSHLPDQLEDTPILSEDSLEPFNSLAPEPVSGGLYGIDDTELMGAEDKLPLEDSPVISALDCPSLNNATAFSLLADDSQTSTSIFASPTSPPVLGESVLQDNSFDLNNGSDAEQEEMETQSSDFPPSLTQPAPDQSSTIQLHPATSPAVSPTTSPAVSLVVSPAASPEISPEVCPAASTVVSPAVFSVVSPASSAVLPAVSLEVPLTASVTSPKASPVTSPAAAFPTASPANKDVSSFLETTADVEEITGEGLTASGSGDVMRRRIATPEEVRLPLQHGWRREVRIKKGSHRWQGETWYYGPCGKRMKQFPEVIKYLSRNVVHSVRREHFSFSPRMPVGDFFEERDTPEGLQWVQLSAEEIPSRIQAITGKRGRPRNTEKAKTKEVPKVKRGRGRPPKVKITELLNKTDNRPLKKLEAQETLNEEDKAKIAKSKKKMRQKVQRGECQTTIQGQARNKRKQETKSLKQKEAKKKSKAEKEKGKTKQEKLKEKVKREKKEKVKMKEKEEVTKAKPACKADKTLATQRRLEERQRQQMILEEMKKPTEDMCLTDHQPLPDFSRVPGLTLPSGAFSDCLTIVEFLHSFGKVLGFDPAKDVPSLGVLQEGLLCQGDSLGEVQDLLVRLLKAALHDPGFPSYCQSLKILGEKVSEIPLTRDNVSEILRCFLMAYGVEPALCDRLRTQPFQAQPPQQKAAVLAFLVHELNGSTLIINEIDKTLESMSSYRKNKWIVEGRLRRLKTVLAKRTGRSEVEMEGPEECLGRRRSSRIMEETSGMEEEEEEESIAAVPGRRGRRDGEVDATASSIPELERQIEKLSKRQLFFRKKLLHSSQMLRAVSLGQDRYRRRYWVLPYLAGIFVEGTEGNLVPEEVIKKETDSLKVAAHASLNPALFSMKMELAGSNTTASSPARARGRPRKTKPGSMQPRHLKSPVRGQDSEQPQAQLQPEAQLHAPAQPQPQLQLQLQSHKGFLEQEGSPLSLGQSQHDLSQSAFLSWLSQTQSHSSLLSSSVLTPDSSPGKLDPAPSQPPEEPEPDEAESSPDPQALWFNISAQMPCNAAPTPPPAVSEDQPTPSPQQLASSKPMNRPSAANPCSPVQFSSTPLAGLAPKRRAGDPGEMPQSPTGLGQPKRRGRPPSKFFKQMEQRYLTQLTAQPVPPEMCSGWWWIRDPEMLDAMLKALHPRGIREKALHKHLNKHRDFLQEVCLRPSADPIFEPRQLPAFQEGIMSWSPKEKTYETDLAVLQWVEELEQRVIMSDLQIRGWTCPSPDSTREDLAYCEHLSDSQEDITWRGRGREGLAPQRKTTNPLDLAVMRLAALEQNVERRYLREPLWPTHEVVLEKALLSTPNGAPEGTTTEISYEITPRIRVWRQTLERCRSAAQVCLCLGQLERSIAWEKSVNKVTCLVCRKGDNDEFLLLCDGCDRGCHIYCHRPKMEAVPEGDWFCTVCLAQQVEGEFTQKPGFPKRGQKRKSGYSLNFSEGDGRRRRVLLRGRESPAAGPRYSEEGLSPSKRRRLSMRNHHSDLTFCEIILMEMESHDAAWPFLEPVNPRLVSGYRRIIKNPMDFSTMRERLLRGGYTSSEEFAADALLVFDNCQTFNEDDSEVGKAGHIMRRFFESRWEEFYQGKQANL
Sequence of Chromatin remodeling regulator CECR2 (Q9BXF3 whole entry): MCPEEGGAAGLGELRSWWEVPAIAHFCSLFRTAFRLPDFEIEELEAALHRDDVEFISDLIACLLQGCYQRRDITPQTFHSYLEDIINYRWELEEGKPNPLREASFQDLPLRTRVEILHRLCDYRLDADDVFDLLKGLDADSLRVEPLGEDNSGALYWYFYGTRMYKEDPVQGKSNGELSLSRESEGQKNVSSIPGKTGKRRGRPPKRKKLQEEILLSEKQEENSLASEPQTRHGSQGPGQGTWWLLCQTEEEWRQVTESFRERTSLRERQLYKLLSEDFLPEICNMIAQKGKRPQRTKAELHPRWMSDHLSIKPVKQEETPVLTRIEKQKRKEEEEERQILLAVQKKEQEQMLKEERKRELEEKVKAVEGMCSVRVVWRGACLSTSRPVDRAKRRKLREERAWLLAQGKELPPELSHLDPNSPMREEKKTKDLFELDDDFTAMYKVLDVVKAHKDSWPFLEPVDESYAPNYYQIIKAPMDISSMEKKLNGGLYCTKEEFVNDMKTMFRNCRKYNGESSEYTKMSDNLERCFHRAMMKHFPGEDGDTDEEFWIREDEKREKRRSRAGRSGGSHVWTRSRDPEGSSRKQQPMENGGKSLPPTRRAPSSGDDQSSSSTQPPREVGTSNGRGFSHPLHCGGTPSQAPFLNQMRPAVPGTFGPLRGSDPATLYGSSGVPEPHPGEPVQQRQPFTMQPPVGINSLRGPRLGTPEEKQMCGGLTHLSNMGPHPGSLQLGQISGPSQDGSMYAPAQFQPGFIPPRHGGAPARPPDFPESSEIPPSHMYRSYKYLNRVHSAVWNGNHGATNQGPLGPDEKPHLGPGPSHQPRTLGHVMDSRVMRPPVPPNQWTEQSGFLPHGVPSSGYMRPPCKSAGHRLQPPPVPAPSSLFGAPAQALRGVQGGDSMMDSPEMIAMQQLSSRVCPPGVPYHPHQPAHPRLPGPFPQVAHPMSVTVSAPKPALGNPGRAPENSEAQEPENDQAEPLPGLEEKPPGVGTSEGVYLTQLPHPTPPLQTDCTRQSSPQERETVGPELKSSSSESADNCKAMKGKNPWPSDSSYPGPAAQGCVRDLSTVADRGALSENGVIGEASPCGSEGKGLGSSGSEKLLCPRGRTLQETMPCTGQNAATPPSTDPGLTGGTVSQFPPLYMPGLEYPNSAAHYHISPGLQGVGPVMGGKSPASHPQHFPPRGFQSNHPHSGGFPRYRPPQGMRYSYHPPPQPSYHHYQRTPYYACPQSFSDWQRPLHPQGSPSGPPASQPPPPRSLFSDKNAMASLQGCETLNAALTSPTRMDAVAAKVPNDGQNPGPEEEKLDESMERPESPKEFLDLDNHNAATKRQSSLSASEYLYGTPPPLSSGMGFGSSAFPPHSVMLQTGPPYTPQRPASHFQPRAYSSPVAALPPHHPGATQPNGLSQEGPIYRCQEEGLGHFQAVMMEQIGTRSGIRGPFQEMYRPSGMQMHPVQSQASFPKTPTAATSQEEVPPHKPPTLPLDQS
Sequence of SWI/SNF-related matrix-associated actin-dependent regulator of chromatin subfamily A member 2 (P51531 whole entry, canonical isoform): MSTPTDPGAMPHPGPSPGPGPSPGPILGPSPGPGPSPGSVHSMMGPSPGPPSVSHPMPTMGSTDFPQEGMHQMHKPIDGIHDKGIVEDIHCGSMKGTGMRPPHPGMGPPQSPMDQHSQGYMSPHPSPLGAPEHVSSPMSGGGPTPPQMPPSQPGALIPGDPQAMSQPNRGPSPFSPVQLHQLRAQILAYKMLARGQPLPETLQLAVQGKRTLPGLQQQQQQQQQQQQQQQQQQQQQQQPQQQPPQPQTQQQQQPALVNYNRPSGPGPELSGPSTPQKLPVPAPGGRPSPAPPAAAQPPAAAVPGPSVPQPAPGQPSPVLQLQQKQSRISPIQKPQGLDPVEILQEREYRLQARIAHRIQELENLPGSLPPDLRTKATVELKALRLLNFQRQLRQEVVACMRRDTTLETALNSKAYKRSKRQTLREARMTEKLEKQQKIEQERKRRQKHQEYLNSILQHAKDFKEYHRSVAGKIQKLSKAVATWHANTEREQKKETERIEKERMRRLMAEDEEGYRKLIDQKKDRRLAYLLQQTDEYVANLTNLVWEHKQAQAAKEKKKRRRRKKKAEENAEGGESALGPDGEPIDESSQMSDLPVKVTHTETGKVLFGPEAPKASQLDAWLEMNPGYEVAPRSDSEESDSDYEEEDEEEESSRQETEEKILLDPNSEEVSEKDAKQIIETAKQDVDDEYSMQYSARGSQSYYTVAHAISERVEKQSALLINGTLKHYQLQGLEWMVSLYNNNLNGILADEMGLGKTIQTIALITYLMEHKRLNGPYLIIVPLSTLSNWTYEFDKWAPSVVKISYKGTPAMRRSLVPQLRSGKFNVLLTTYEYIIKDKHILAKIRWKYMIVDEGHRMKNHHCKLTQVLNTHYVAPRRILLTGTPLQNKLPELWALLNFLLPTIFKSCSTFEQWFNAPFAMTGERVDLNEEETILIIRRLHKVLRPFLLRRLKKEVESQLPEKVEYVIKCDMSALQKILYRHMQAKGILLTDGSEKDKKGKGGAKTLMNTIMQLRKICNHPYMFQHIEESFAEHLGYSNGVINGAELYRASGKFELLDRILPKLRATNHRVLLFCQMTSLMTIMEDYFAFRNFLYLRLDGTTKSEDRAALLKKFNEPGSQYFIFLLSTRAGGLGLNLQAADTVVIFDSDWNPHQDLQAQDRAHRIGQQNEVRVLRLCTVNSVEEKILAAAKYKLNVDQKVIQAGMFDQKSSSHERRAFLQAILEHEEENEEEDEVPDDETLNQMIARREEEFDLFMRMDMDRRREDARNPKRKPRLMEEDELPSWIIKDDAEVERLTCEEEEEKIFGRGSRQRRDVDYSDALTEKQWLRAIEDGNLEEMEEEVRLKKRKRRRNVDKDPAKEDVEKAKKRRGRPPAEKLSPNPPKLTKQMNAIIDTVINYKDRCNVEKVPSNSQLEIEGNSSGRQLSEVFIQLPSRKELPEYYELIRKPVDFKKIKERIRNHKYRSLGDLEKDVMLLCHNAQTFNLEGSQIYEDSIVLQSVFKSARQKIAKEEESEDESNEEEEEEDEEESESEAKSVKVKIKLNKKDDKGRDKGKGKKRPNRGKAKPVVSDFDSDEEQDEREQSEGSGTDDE

For the compound `CN(C)C(=O)c1cccc(-c2cn(C)c(=O)c3[nH]ccc23)c1`, the Kd in assay [1] amounted to 7600 nM; in assay [2], 880 nM; in assay [3] it was 910 nM; in [4] it was 6700 nM.

`C=CCn1cc(-c2cccc(C(=O)N(C)C)c2)c2cc[nH]c2c1=O`: the Ratio IC50 in assay [5], in [6] and in assay [8] was more than 10 each time. Besides, the IC50 in assay [7] turned out to be 170 nM; in [9], 770 nM; in assay [10], 290 nM.

By Kd is commonly meant the constant that tells how readily two partners part at equilibrium. A lower Kd goes with tighter binding. Usually IC50 stands for the point on the concentration scale where inhibition reaches its midpoint.

The values above are taken from ChEMBL document CHEMBL4425103, “Diving into the Water: Inducible Binding Conformations for BRD4, TAF1(2), BRD9, and CECR2 Bromodomains” (J Med Chem, 2016).
